Test [1] deals with 1-phosphatidylinositol 3-phosphate 5-kinase FAB1 (Saccharomyces cerevisiae (strain ATCC 204508 / S288c) (Baker's yeast), UniProt P34756). Put plainly: Inhibition of Saccharomyces cerevisiae GST-tagged Fab1 incubated for 15 mins in presence of ATP.
Test [2] deals with NIH3T3. Conditions: Mus musculus, dose 800.0 nM.
Test [3] concerns NIH3T3. Description: Induction of EEA1 localization in vesicular structures of mouse NIH3T3 cells at 800 nM incubated for 2 hrs. Format: functional, cell-based. The procedure, abridged:
(§1)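 NIH3T3 cells on coverslips, untreated or given 800 nM compound for 2 h. Fixed in 4% paraformaldehyde, permeabilized in 0.2% Triton X-100, blocked in 2% BSA, then anti-EEA1 staining. Confocal single 0.4 μm optical sections, with phase image merged onto the fluorescence image.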

Test [4] is described as follows: Inhibition of mouse type 1 alpha PtdInsP.
Test [5] can be described thus: Inhibition of Saccharomyces cerevisiae GST-tagged PIKfyve.
For another test, the system named is MCF-10A. Description: Induction of swollen vesicle phenotype in human MCF-10A cells at 800 nM incubated for 120 mins by time-lapse analysis. Format: functional, cell-based.
Test [6] deals with NIH3T3. Put plainly: Reversal of swollen vesicle phenotype in mouse NIH3T3 cells expressing Fab1 assessed as reduction in number of swollen vesicles at 800 nM incubated for 2 hrs by phase contrast microscopic analysis. Format: functional. Further details: scale not given: the % may be the effect or the level left.
In test [7] the target is Phosphatidylinositol 4,5-bisphosphate 3-kinase catalytic subunit alpha isoform (Homo sapiens, UniProt P42336). Description: Inhibition of GST-tagged Ptdlns3p P110alpha (unknown origin) expressed in baculovirus infected insect cells incubated for 15 mins in presence of ATP.
Test [8] deals with NIH3T3. Description: Induction of swollen vesicle phenotype in mouse NIH3T3 cells at 800 nM incubated for 120 mins by time-lapse analysis. The class given is functional, cell-based. The procedure, abridged: (§2)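 Live imaging of NIH3T3 cells on glass-bottom dishes in phenol red-free DMEM/10% DCS at 37°C, 10% CO2. Cells given 800 nM compound and phase imaged for 120 min, frames every 10 s. Then washed, placed in drug-free medium and filmed a further 130 min.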

A short description of test [9]: Effect on PtdIns(3,4)P2 production in [32p]pi labelled serum stimulated mouse NIH3T3 cells at 800 nM (reference value: 1366 +/- 44). The class given is functional. The procedure, abridged:
(§3)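 Sub-confluent NIH3T3 cells in 6 cm dishes, moved to phosphate-free medium and labelled with 0.3 mCi/ml 32Pi for 1 h, then treated with or without inhibitor for 20 min. Lysis in ice-cold 1 M HCl, scraping, lipid extraction and HPLC analysis of labelled phosphoinositides.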

A further test concerns MEF. Description: Induction of swollen vesicle phenotype in MEF cells at 800 nM incubated for 120 mins by time-lapse analysis. The class given is functional, cell-based. Conditions: Mus musculus.
In test [10] the test system is COS-7. Description: Induction of swollen vesicle phenotype in african green monkey COS-7 cells at 800 nM incubated for 120 mins by time-lapse analysis. The class given is functional, cell-based. As to conditions: Chlorocebus aethiops.
Test [11] concerns NIH3T3. Description: Induction of cell division in mouse NIH3T3 cells at 800 nM. The class given is functional, cell-based.
The test system of test [12] is NIH3T3. Put plainly: Reversal of swollen vesicle phenotype in mouse NIH3T3 cells expressing Fab1 assessed as reduction in size of swollen vesicles at 800 nM incubated for 2 hrs by phase contrast microscopic analysis. Format: functional, cell-based.
Test [13] relates to NIH3T3. Description: Inhibition of PKB phosphorylation at Ser473 residue in mouse NIH3T3 cells at 800 nM under serum starved condition. Format: cell-based. In outline: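 NIH3T3 cells, 200,000 per well, grown in DMEM/10% donor calf serum, then held 18 h in 0.1% DCS. Pretreated 15 min with vehicle (DMSO), 800 nM inhibitor, 20 nM rapamycin or 10 μM LY294002, then left unstimulated or stimulated 15 min with 10% DCS. Lysates run on 10% SDS-PAGE, PVDF immunoblot with specific antibodies.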

Test [14] is described as follows: Effect on PtdIns(4,5)P2 production in [32p]pi labelled serum stimulated mouse NIH3T3 cells at 800 nM (reference value: 487335 +/- 641). The class given is functional. In outline: as §3
The next test deals with MDCK. Description: Induction of swollen vesicle phenotype in MDCK cells at 800 nM incubated for 120 mins by time-lapse analysis. Format: functional, cell-based. Conditions: Canis lupus familiaris.
The subject of test [15] is NIH3T3. Description: Induction of swollen vesicle phenotype in mouse NIH3T3 cells incubated for 120 mins by time-lapse analysis. The class given is functional, cell-based. As to conditions: NIH3T3, 2 h. The procedure, abridged: as §2
Another test is filed under the species Homo sapiens. Description: Inhibition of type 2 gamma PtdInsP (unknown origin) at 10 uM relative to control.
The nature of test [16]: Effect on PtdIns3P production in [32p]pi labelled serum stimulated mouse NIH3T3 cells at 800 nM (reference value: 7685 +/- 307). Format: functional. The procedure, abridged:
as §3

Test [17] concerns NIH3T3. Description: Inhibition of autophagy in mouse NIH3T3 cells transfected with GFP-tagged LC3 assessed as accumulation of LC3 in enlarged vesicles at 800 nM after 2 hrs. Format: functional, cell-based. In outline: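 NIH3T3 cells transfected with GFP-LC3 (Lipofectamine 2000), examined 48 h post-transfection. Left untreated or treated 2 h with 800 nM compound, fixed in 4% paraformaldehyde, and GFP, phase and overlay images taken by confocal microscopy as 0.4 μm optical sections.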

Test [18] can be described thus: Effect on PtdIns(3,5)P2 production in [32p]pi labelled serum stimulated mouse NIH3T3 cells at 800 nM (reference value: 2219 +/- 71). Format: functional. In outline:
as §3

Test [19] can be described thus: Selectivity ratio of IC50 for GST-tagged Ptdlns3p P110alpha (unknown origin) to IC50 for Saccharomyces cerevisiae GST-tagged PIKfyve.
The nature of test [20]: Effect on PtdIns4P production in [32p]pi labelled serum stimulated mouse NIH3T3 cells at 800 nM (reference value: 212147 +/- 5485). Format: functional. In outline: as §3
Test [21] relates to NIH3T3. Description: Induction of EGF localization in mouse NIH3T3 cells at 800 nM preincubated for 2 hrs followed by EGF stimulation and measured after 60 mins. The class given is functional, cell-based. Conditions: time 3.0 hrs.
For test [22], the system named is NIH3T3. Description: Inhibition of cell growth in mouse NIH3T3 cells after 7 days. Format: functional. As to conditions: time 7 day.
In test [23] the test system is NIH3T3. Description: Induction of EEA1 localization in lumenal vesicles of mouse NIH3T3 cells at 800 nM incubated for 2 hrs. Format: functional, cell-based. The procedure, abridged:
as §1

Test [24] concerns COS-7. Description: Induction of EGF localization in african green monkey COS7 cells at 800 nM preincubated for 2 hrs followed by EGF stimulation and measured after 60 mins. Format: functional, cell-based. Conditions: Chlorocebus aethiops, time 3.0 hrs.
The test system of test [25] is NIH3T3. Put plainly: Induction of CI-MPR localization in perinuclear vesicle of mouse NIH-3T3 at 800 nM incubated for 2 hrs. Format: functional, cell-based.

Active and inactive are the calls of the source. The rule behind the calls is not given here.

Chain of 1-phosphatidylinositol 3-phosphate 5-kinase FAB1 (P34756 whole entry): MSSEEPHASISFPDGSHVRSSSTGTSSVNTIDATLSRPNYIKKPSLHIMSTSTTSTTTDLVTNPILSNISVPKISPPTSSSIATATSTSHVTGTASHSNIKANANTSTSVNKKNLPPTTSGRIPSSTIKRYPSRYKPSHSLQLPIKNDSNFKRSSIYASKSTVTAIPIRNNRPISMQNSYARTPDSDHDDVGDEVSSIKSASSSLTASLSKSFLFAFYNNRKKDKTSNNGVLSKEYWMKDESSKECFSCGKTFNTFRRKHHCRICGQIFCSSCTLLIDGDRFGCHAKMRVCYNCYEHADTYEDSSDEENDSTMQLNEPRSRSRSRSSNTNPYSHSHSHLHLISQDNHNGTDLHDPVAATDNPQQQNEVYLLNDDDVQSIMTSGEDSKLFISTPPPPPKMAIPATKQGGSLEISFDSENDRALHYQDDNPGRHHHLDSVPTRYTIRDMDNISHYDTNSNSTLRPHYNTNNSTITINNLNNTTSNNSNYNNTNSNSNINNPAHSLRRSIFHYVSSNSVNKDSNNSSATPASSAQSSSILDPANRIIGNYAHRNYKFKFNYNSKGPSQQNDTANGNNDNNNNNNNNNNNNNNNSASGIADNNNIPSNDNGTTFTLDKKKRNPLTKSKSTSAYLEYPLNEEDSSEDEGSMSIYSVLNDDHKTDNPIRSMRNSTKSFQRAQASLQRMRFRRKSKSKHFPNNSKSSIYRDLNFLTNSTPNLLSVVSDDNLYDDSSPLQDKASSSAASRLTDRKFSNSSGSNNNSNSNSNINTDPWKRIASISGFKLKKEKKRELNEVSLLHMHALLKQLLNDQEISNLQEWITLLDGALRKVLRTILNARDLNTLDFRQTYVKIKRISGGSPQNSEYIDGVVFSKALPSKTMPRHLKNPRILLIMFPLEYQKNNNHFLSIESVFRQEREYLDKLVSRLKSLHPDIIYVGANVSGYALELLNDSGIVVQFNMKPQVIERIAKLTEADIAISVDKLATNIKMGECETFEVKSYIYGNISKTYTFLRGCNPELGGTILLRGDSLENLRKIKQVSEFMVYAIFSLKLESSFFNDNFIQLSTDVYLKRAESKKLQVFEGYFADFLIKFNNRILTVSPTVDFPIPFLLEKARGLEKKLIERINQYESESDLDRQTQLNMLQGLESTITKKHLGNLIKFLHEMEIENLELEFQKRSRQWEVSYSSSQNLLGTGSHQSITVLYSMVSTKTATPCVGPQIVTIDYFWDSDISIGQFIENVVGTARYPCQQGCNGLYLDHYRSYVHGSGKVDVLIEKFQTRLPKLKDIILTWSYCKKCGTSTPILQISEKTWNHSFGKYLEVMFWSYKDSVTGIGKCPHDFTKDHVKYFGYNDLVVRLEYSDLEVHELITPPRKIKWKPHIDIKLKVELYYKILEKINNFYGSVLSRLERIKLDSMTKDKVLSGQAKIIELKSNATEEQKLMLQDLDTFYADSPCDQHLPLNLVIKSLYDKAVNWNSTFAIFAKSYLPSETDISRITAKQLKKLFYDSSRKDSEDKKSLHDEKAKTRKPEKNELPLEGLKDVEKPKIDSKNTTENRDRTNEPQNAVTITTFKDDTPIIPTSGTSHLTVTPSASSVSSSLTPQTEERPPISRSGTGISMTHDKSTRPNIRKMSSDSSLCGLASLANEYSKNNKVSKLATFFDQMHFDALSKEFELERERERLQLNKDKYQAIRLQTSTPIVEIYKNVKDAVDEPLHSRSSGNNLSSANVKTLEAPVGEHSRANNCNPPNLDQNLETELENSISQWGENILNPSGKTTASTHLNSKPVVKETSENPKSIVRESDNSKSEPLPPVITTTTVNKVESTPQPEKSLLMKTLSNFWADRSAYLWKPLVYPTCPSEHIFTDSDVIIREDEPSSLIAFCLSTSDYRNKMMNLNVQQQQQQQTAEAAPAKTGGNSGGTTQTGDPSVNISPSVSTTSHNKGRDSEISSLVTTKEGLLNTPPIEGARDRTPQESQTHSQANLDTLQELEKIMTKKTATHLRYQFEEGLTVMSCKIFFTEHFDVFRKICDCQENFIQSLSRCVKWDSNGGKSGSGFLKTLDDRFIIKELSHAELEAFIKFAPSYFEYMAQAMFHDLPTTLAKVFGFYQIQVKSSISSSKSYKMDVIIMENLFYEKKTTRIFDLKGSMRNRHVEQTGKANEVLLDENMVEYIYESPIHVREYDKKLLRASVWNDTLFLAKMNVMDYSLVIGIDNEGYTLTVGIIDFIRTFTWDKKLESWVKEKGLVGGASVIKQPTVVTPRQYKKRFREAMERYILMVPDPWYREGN
Chain of Phosphatidylinositol 4,5-bisphosphate 3-kinase catalytic subunit alpha isoform (P42336 whole entry, canonical isoform): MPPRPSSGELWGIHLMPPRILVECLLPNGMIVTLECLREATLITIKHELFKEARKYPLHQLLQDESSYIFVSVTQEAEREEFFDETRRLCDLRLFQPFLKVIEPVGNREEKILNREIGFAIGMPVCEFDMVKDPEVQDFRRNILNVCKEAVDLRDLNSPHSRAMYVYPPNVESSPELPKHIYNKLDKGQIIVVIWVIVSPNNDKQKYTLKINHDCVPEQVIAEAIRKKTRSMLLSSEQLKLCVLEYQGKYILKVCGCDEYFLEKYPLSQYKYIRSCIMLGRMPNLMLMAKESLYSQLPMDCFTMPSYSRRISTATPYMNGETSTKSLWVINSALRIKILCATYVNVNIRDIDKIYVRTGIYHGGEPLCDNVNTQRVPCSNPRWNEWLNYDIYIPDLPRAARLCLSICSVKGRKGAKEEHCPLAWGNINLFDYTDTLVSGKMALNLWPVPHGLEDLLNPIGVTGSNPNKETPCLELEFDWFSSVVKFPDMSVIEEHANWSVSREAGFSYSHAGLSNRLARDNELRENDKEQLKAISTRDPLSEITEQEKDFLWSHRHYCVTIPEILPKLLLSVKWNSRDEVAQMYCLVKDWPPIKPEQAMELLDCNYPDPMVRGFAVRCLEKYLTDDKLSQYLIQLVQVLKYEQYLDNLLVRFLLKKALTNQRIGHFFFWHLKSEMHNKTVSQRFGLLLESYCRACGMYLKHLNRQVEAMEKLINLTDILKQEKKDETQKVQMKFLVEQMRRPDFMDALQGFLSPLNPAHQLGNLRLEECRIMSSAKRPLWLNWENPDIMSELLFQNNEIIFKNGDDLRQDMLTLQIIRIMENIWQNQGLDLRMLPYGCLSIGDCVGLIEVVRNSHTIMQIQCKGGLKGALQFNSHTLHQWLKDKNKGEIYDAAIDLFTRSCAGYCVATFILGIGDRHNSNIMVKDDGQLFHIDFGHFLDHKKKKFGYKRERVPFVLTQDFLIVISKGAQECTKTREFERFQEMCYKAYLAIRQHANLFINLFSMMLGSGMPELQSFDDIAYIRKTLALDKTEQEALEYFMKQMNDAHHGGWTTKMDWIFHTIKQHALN

For the compound `Oc1cccc(-c2nc(N3CCOCC3)c3oc4ncccc4c3n2)c1` [PI-103], the half-maximal inhibitory concentration (IC50) in [1] was more than 10000 nM. Further, in the test on NIH3T3 [2], the inhibition result was “Active”.
As to `Nc1ccc(C(=O)Nc2cccc(-c3nc(N4CCOCC4)c4oc5ncccc5c4n3)c2)cn1`, the outcome with NIH3T3 [3], in the test on MCF-10A, in the test on NIH3T3 [8], in the test on MEF, in the test on COS-7 [10] and with NIH3T3 [12] was Active. Also, the outcome in the test with MDCK, in the test with NIH3T3 [17], with NIH3T3 [21], with NIH3T3 [23], with COS-7 [24] and in the test on NIH3T3 [25] was Active. Moreover, the IC50 in test [4] was more than 2000 nM; in [5] it was 33 nM; in test [7], 3300 nM; in test [1], more than 5000 nM. The Activity turned out to be 50% in the test with NIH3T3 [6]; 1319 in test [9]; 393289 in test [14]; 7476 in test [16]; 465 in test [18]; 194539 in test [20]. Also, in the test on NIH3T3 [11], the outcome was inactive. Further, the inhibition result in the test with NIH3T3 [13] and in the test listed under Homo sapiens was “inactive” in each case. The half-maximal effective concentration (EC50) with NIH3T3 [15] came to 400 nM. Besides, the Ratio IC50 in [19] was found to be 100. In addition, in the test with NIH3T3 [22], the “inhibition (INH)” value amounted to 25%.

Source of the values: ChEMBL document CHEMBL5647682, “A selective PIKfyve inhibitor blocks PtdIns(3,5)P(2) production and disrupts endomembrane transport and retroviral budding” (EMBO Rep, 2008).
